Data: ChEMBL document CHEMBL1938254, “Semisynthetic neoboutomellerone derivatives as ubiquitin-proteasome pathway inhibitors” (Bioorg Med Chem, 2012)

Assays:
[1] = Inhibition of chymotrypsin-like activity of 20S proteasome in human DLD1 cells transfected with 4Ub-Luc gene using Succinyl-Leu-Leu-Val-Tyr-AMC as substrate after 6 hrs by spectrofluorometric analysis; format: cell-based; settings: dld-1
Summary of the method: (§1)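 DLD-1 4Ub-Luc cells seeded at 10⁴ cells/well, exposed to compound or solvent for 6 h, then 30 min in reaction buffer (30 mM Tris–HCl pH 7.5, 1 mM ATP). Chymotrypsin-like and PGPH activities read with specific fluorogenic substrates.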

DLD-1 [2] = assay: Inhibition of 20S proteasome in human DLD1 cells transfected with 4Ub-Luc gene assessed as bioluminescence induction factor at 0.5 uM after 8 hrs by luciferase reporter gene assay relative to epoxomicin; format: cell-based
Summary of the method: (§2)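 Stably transfected DLD-1 cells expressing 4Ub-Luc reporter, cultured in MEM with 5% heat-inactivated serum. Seeded at 10⁴ cells/well and treated with compound or solvent for 8 h. Luciferase activity in lysates read by luminometer. Induction factor = signal of treated over untreated cells, normalised to epoxomicin at 10^-7 M run in parallel (set to 100). IF ≥10 counted active.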

DLD-1 [3] = assay: Inhibition of 20S proteasome activity in human DLD1 cells transfected with 4Ub-Luc gene assessed as bioluminescence induction factor at 10 uM after 8 hrs by luciferase reporter gene assay relative to epoxomicin; format: cell-based; summary of the method: as §2
DLD-1 [4] = assay: Inhibition of 20S proteasome in human DLD1 cells transfected with 4Ub-Luc gene assessed as bioluminescence induction factor at 1 uM after 8 hrs by luciferase reporter gene assay relative to epoxomicin; format: cell-based; summary of the method: as §2
[5] = Inhibition of peptide-glutamyl-peptide-hydrolyzing activity of 20S proteasome in human DLD1 cells transfected with 4Ub-Luc gene using Z-Leu-Leu-Glu-AMC as substrate after 6 hrs by spectrofluorometric analysis; format: cell-based; settings: dld-1; summary of the method: as §1
DLD-1 [6] = assay: Inhibition of 20S proteasome in human DLD1 cells transfected with 4Ub-Luc gene assessed as bioluminescence induction factor at 5 uM after 8 hrs by luciferase reporter gene assay relative to epoxomicin; format: cell-based; summary of the method: as §2
[7] = Cytotoxicity against human WM266.4 cells after 72 hrs by ATPlite assay; format: functional, cell-based; settings: WM 266-4, 72 h
Summary of the method: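 WM-266-4 metastatic melanoma cells grown in DMEM with 10% fetal calf serum, 2 mM L-glutamine, fungizone and penicillin–streptomycin at 37 °C, 5% CO2. Seeded at 3 × 10⁴ cells/ml, left 24 h, then exposed to increasing compound concentrations for 72 h. Viability read as ATP level (ATPlite). IC50 from nonlinear sigmoidal fit with variable Hill slope; mean of two independent experiments.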

DLD-1 [8] = assay: Inhibition of 20S proteasome in human DLD1 cells transfected with 4Ub-Luc gene assessed as bioluminescence induction factor at 0.1 uM after 8 hrs by luciferase reporter gene assay relative to epoxomicin; format: cell-based; summary of the method: as §2

| SMILES | IC50 [1] | fold change (FC) (DLD-1 [2]) | fold change (FC) (DLD-1 [3]) | fold change (FC) (DLD-1 [4]) | IC50 [5] | fold change (FC) (DLD-1 [6]) | IC50 [7] | fold change (FC) (DLD-1 [8]) |
| --- | --- | --- | --- | --- | --- | --- | --- | --- |
| C=C(C(=O)[C@H](OS(=O)(=O)O)[C@@H](C)[C@H]1[C@@H](OC(C)=O)C[C@@]2(C)[C@@H]3CC[C@H]4[C@H](C)C(=O)C=C[C@@]45C[C@@]35CC[C@]12C)[C@@H](C)COS(=O)(=O)O | > 1000 µM | 1 | 1.1 | 1 | > 1000 µM | 1 | – | – |
| C=C(C(=O)[C@H](OC(C)=O)[C@@H](C)[C@H]1[C@@H](OC(C)=O)C[C@@]2(C)[C@@H]3CC[C@H]4[C@H](C)C(=O)C=C[C@@]45C[C@@]35CC[C@]12C)[C@@H](C)CO [NEOBOUTOMELLERONE] | 16 µM | 2.1 | 4.4 | 48 | 23 µM | 37 | 2800 nM | – |
| C=C(C(=O)[C@H](OC(C)=O)[C@@H](C)[C@H]1[C@@H](OC(C)=O)C[C@@]2(C)[C@@H]3CC[C@H]4[C@H](C)C(=O)C=C[C@@]45C[C@@]35CC[C@]12C)[C@@H](C)COC(C)=O | 35 µM | 1.1 | – | 11 | 43 µM | 48 | 1500 nM | – |
| C=C(C(=O)[C@H](OC(=O)CNC(=O)OC(C)(C)C)[C@@H](C)[C@H]1[C@@H](OC(C)=O)C[C@@]2(C)[C@@H]3CC[C@H]4[C@H](C)C(=O)C=C[C@@]45C[C@@]35CC[C@]12C)[C@@H](C)COC(C)=O | 17 µM | 76 | 1.6 | 69 | 23 µM | 3.4 | 1000 nM | – |
| CC(C)C[C@H](NC(=O)[C@H](Cc1ccccc1)NC(=O)c1cnccn1)B(O)O [BORTEZOMIB] | 0.0002 µM | – | – | 117 | 0.0009 µM | – | 35 nM | 133 |
| CC[C@H](C)[C@H](NC(=O)[C@H]([C@@H](C)CC)N(C)C(C)=O)C(=O)N[C@H](C(=O)N[C@@H](CC(C)C)C(=O)[C@@]1(C)CO1)[C@@H](C)O [EPOXOMYCIN] | 0.006 µM | – | – | 112 | 0.06 µM | – | 4.8 nM | 100 |
| C=C(C(=O)[C@H](O)[C@@H](C)[C@H]1[C@@H](OC(C)=O)C[C@@]2(C)[C@@H]3CC[C@H]4[C@H](C)C(=O)C=C[C@@]45C[C@@]35CC[C@]12C)[C@@H](C)COC(=O)N1CCN(C)CC1 | 39 µM | – | – | – | 32 µM | – | 460 nM | – |
| CC(=O)N[C@@H](CSC(=O)[C@]1([C@@H](O)C(C)C)NC(=O)[C@H](C)[C@@H]1O)C(=O)O [LACTACYSTIN] | 0.07 µM | – | 93 | 72 | 0.3 µM | 106 | – | 6.2 |
| C=CC(=O)OC[C@H](C)C(=C)C(=O)[C@H](OC(C)=O)[C@@H](C)[C@H]1[C@@H](OC(C)=O)C[C@@]2(C)[C@@H]3CC[C@H]4[C@H](C)C(=O)C=C[C@@]45C[C@@]35CC[C@]12C | 14 µM | 1.4 | 2.2 | 20 | 13 µM | 18 | – | – |
| C=C(C(=O)[C@H](O)[C@@H](C)[C@H]1[C@@H](OC(C)=O)C[C@@]2(C)[C@@H]3CC[C@H]4[C@H](C)C(=O)C=C[C@@]45C[C@@]35CC[C@]12C)[C@@H](C)COC(=O)Nc1ccc(N(C)C)cc1 | > 1000 µM | 11 | 34 | 51 | > 1000 µM | 47 | 820 nM | – |
| C=C(C(=O)[C@H](OC(C)=O)[C@@H](C)[C@H]1[C@@H](OC(C)=O)C[C@@]2(C)[C@@H]3CC[C@H]4[C@H](C)C(=O)C=C[C@@]45C[C@@]35CC[C@]12C)[C@@H](C)COC(=O)Nc1ccc(N(C)C)cc1 | > 1000 µM | 19 | 60 | 51 | > 1000 µM | 63 | 960 nM | – |
